Assay results: ChEMBL document CHEMBL4715822, “Structure-based lead optimization to improve antiviral potency and ADMET properties of phenyl-1H-pyrrole-carboxamide entry inhibitors targeted to HIV-1 gp120” (Eur J Med Chem, 2018)
Values after ≈ are worked out from the molar mass of the structure shown.

Assays:
[1] = Inhibition of HIV1 gp120-mediated cell-cell fusion between viral envelope expressing in human HL2/3 cells to CD4/CCR5 receptor expressing in human TZM-bl cells after 1 hr by luciferase reporter gene assay; type: cell-based; settings: Human immunodeficiency virus 1, HL2/3, 1 h
[2] = Cytotoxicity against dog Cf2Th-CCR5 cells assessed as reduction in cell viability incubated for 48 hrs by XTT assay; type: cell-based, Canis lupus familiaris; settings: for CC50: cf2th-ccr5, 48 h
[3] = Cytotoxicity against human PBMC cells assessed as reduction in cell viability incubated for 1 hr followed by complete medium addition and measured after 48 hrs by XTT assay; type: cell-based
[4] = tested on: Human immunodeficiency virus 1; assay: Antiviral activity against HIV-1 ADA infected in human MOLT-4 cells assessed as reduction in viral transmission to TZM-bl cells incubated for 48 hrs by luciferase based assay; type: functional, organism-based; settings: Human immunodeficiency virus 1, ADA, MOLT-4, 48 h
[5] = tested on: Human immunodeficiency virus 1; assay: Antiviral activity against pseudovirus HIV-1 HXB-2 harboring Env M434I mutant infected in human U87.CD4.CXCR4 cells assessed as reduction in viral infection pretreated for 30 mins before viral infection and measured after 3 days by luciferase based assay; type: functional, cell-based, M:B_HXB2R
Outline: (§1)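 Pseudoviruses made in HEK293T by co-transfecting an Env-deleted backbone (pSG3Δenv or pNL4-3.Luc.R-.E-) with an HXB-2 Env plasmid carrying single or double substitutions; Env sequences confirmed by sequencing. Virus pretreated 30 min with graded compound, added to U87-CD4-CXCR4 cells (1 × 10⁴/well, plated overnight), incubated 3 days. Cells lysed, luciferase measured, IC50 calculated.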

[6] = Induction viral infection in pseudovirus HIV1 ADA infected in dog Cf2Th-CCR5 cells incubated for overnight followed by pretreated for 30 mins and added to cells measured after 48 hrs by luciferase-based assay; type: cell-based; settings: human immunodeficiency virus 1, cf2th-ccr5, 48.5 h
MT2 = assay: (§2) Cytotoxicity against human MT2 cells assessed as reduction in cell viability incubated for 4 days by XTT assay; type: cell-based; settings: mt2, 96 h, time 4 day
[7] = Antiviral activity against HIV-1 3B infected in human MT2 cells assessed as reduction in viral infection pretreated for 30 mins before viral infection and measured after 4 days by ELISA based multi cycle infection assay; type: functional, cell-based; settings: Human immunodeficiency virus 1, M:B_HXB2R
[8] = tested on: Human immunodeficiency virus 1; assay: Antiviral activity against HIV-1 HXB-2 infected in human TZM-bl cells assessed as reduction in viral infection pretreated for 30 mins before viral infection and measured after 3 days by luciferase based single cycle infection assay; type: functional, organism-based; settings: Human immunodeficiency virus 1, M:B_HXB2R
TZM = assay: (§3) Cytotoxicity against human TZM-bl cells assessed as reduction in cell viability incubated for 3 days by XTT assay; type: cell-based; settings: tzm, 72 h, time 3 day
[9] = as §2; type: cell-based; settings: MT2 cells, time 4 day
[10] = as §3; type: cell-based; settings: TZM-bl cells, time 3 day
[11] = Solubility in 5% DMSO at pH 7.4 at 500 uM incubated for 90 mins in shaker by spectrophotometry; type: physicochemical
Outline: (§4)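 DMSO stock diluted to 500 μM in universal aqueous buffer pH 7.4 with 2 or 5% DMSO final; quadruplicate, 90 min shaking at room temperature in filter plate, vacuum filtered; filtrate in 20% acetonitrile read by UV absorbance at six wavelengths. Filtrate/standard ratio binned as ~500, 100–500 or <100 μM.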

[12] = tested on: Human immunodeficiency virus 1; assay: Antiviral activity against HIV-1 3B infected in human H9 cells assessed as reduction in viral transmission to TZM-bl cells incubated for 48 hrs by luciferase based assay; type: functional, organism-based; settings: Human immunodeficiency virus 1, 3B, H9, 48 h
[13] = Solubility in 2 % DMSO at pH 7.4 at 500 uM incubated for 90 mins in shaker by spectrophotometry; type: physicochemical; outline: as §4
[14] = Protein binding in human plasma assessed as unbound fraction at 5 uM by LC-MS/MS analysis; type: ADME, cell-free
[15] = tested on: Human immunodeficiency virus 1; assay: Antiviral activity against pseudovirus HIV-1 HXB-2 harboring Env A204D mutant infected in human U87.CD4.CXCR4 cells assessed as reduction in viral infection pretreated for 30 mins before viral infection and measured after 3 days by luciferase based assay; type: functional, cell-based, M:B_HXB2R; outline: as §1
[16] = tested on: Human immunodeficiency virus 1; assay: Antiviral activity against pseudovirus HIV-1 HXB-2 harboring Env I424F mutant infected in human U87.CD4.CXCR4 cells assessed as reduction in viral infection pretreated for 30 mins before viral infection and measured after 3 days by luciferase based assay; type: functional, cell-based, M:B_HXB2R; outline: as §1
[17] = Apparent permeability across apical to basolateral side in human Caco2 cells incubated for 2 hrs by LC-MS/MS analysis; type: ADME, cell-based, Caco-2; settings: Caco-2
Outline: (§5)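 Caco-2 monolayers grown three weeks to differentiate; compound in transport buffer pH 7.4 (glucose, 10 mM HEPES, HBSS) added apical (A-B) or basal (B-A) side, with or without 100 μM verapamil; 2 h incubation, both sides sampled. Lucifer yellow 100 μM on A side checks integrity (≤2% transport). Papp = (dQ/dt)/(C0 × A); efflux ratio = Papp(B→A)/Papp(A→B).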

[18] = Metabolic stability in human liver microsomes assessed as parent compound remaining at 3 uM incubated for 120 mins by LC-MS/MS analysis; type: ADME, Microsome; settings: read-out: Stabilty
[19] = Metabolic stability in human liver microsomes assessed as intrinsic clearance at 3 uM incubated for 120 mins by LC-MS/MS analysis; type: ADME, Microsome; settings: read-out: CLH
[20] = Apparent permeability across basolateral to apical side in human Caco2 cells incubated for 2 hrs by LC-MS/MS analysis; type: ADME, cell-based, Caco-2; settings: Caco-2; outline: as §5

Structure (SMILES) | CC50 (MT2) | IC50 [7] | IC50 [8] | CC50 (TZM) | further results
CC1(C)CC(NC(=O)C(=O)Nc2ccc(Cl)cc2)CC(C)(C)N1 | – | – | – | – | IC50 [1]: 9.1 µM; CC50 [2]: > 60 µM
NC[C@@H](NC(=O)c1ccc(-c2ccc(C(F)(F)F)cc2)[nH]1)c1ncc(CO)s1 | 32 µM | – | – | – | CC50 at 49 h [3]: 61 µM; IC50 [4]: 1 µM; IC50 [5]: 0.97 µM; CC50 [2]: 37.7 µM; Activity [6]: Non-Toxic
Cc1c(F)cc(-c2ccc(C(=O)N[C@@H](CN)c3ncc(CO)s3)[nH]2)cc1F | 27 µM | 0.2 µM | 0.47 µM | 33.2 µM | –
NC[C@@H](NC(=O)c1ccc(-c2cc(F)c(Cl)c(F)c2)[nH]1)c1ncc(CO)o1 | – | – | – | – | CC50 at 96 h [9]: 44.7 µM; CC50 at 72 h [10]: 30.9 µM
NC[C@@H](NC(=O)c1ccc(-c2cc(F)c(Cl)c(F)c2)[nH]1)c1nc(CO)cs1 | 29.6 µM | – | – | 27.7 µM | –
Cc1c(F)cc(-c2ccc(C(=O)N[C@@H](CN)c3nc(CO)cs3)[nH]2)cc1F | 25.5 µM | 0.18 µM | 0.18 µM | 18.5 µM | –
Cc1c(F)cc(-c2ccc(C(=O)N[C@H](CN)c3ncc(CO)s3)[nH]2)cc1F | 26.8 µM | 0.2 µM | 0.2 µM | 32.9 µM | –
NC[C@@H](NC(=O)c1ccc(-c2cc(F)c(C(F)(F)F)c(F)c2)[nH]1)c1ncc(CO)s1 | – | – | – | – | CC50 at 96 h [9]: 15.5 µM; CC50 at 72 h [10]: 23.5 µM
NC[C@H](NC(=O)c1ccc(-c2cc(F)c(Cl)c(F)c2)[nH]1)c1ncc(CO)s1 | – | – | – | – | CC50 at 49 h [3]: > 60 µM; CC50 at 96 h [9]: 37 µM; CC50 at 72 h [10]: 39.5 µM
CNC[C@H](NC(=O)c1ccc(-c2cc(F)c(Cl)c(F)c2)[nH]1)c1nc(CO)cs1 | 18.8 µM | 0.18 µM | 0.23 µM | 18 µM | –
CC(C)(O)c1csc([C@H](CN)NC(=O)c2ccc(-c3cc(F)c(Cl)c(F)c3)[nH]2)n1 | 16.6 µM | 0.25 µM | 0.23 µM | 28.4 µM | –
NC[C@@H](NC(=O)c1ccc(-c2ccc(C(F)(F)F)c(F)c2)[nH]1)c1nc(CO)c(CO)s1 | 72.4 µM | 2 µM | 1.8 µM | > 65.4 µM | –
COC(C)(C)c1csc([C@@H](CN)NC(=O)c2ccc(-c3cc(F)c(Cl)c(F)c3)[nH]2)n1 | 29.5 µM | 6.1 µM | 9.3 µM | 39.6 µM | –
CNC[C@@H](NC(=O)c1ccc(-c2ccc(C(F)(F)F)cc2)[nH]1)c1nc(CO)cs1 | 19.8 µM | 0.6 µM | 0.62 µM | 23.5 µM | –
NC[C@H](NC(=O)c1ccc(-c2ccc(C(F)(F)F)cc2)[nH]1)c1ncc(CO)s1 | 36 µM | – | – | 35.6 µM | –
NC[C@H](NC(=O)c1ccc(-c2cc(F)c(Cl)c(F)c2)[nH]1)c1nc(CO)cs1 | – | – | – | – | CC50 at 49 h [3]: 61 µM; IC50 [4]: 0.44 µM; solubility kinetic at […], 500 µM [11]: 500 µM (≈ 206 µg/mL); IC50 [12]: 0.079 µM; solubility kinetic at […], 500 µM [13]: 100 µM (≈ 41.3 µg/mL); fraction unbound at 5 µM [14]: 0.00281; IC50 [15]: 0.87 µM; IC50 [16]: 1.3 µM; Papp A→B at 2 h [17]: 0.471 ×10⁻⁶ cm/s; remaining at 2 h, 3 µM [18]: 90.4%; CC50 at 48 h ([2]; Cf2Th-CCR5 cells): > 51 µM; Activity [6]: Non-Toxic; CC50 at 96 h [9]: 32.6 µM; microsomal CLint at 3 µM [19]: 1.6 µL/min/mg; CC50 at 72 h [10]: 42.1 µM; Papp B→A at 2 h [20]: 17 ×10⁻⁶ cm/s

Structure (SMILES) | CC50 (MT2) | IC50 [7] | IC50 [8] | CC50 (TZM) | further results
Cc1c(F)cc(-c2ccc(C(=O)N[C@H](CN)c3nc(CO)cs3)[nH]2)cc1F | 15.9 µM | 0.6 µM | 0.54 µM | 20.6 µM | –
NC[C@H](NC(=O)c1ccc(-c2cc(F)c(C(F)(F)F)c(F)c2)[nH]1)c1ncc(CO)s1 | – | – | – | – | CC50 at 96 h [9]: 14.3 µM; CC50 at 72 h [10]: 23 µM
CNC[C@@H](NC(=O)c1ccc(-c2cc(F)c(Cl)c(F)c2)[nH]1)c1nc(CO)cs1 | 24 µM | 0.4 µM | 0.25 µM | 23.8 µM | –
CC(C)(O)c1csc([C@@H](CN)NC(=O)c2ccc(-c3cc(F)c(Cl)c(F)c3)[nH]2)n1 | 18 µM | 0.8 µM | 0.56 µM | 27.2 µM | –
NC[C@@H](NC(=O)c1ccc(-c2ccc(C(F)(F)F)c(F)c2)[nH]1)c1nc(CO)cs1 | 20.5 µM | – | – | 17.3 µM | –
NC[C@H](NC(=O)c1ccc(-c2cc(F)c(Cl)c(F)c2)[nH]1)c1ncc(CO)o1 | – | – | – | – | CC50 at 96 h [9]: 26.5 µM; CC50 at 72 h [10]: 27.7 µM
NC[C@@H](NC(=O)c1ccc(-c2cc(F)c(Cl)c(F)c2)[nH]1)c1ncc(CO)s1 | – | – | – | – | CC50 at 96 h [9]: 17.4 µM; CC50 at 72 h [10]: 20.6 µM
NC[C@H](NC(=O)c1ccc(-c2ccc(C(F)(F)F)cc2)[nH]1)c1nc(CO)cs1 | 16.3 µM | 0.3 µM | 0.47 µM | 24.4 µM | –
NC[C@H](NC(=O)c1ccc(-c2cc(F)c(Cl)c(F)c2)[nH]1)c1nc(CO)c(CO)s1 | 96.7 µM | 3 µM | 2.3 µM | > 70 µM | –
NC[C@H](NC(=O)c1ccc(-c2ccc(C(F)(F)F)c(F)c2)[nH]1)c1nc(CO)c(CO)s1 | 92.3 µM | 3.6 µM | 3.1 µM | > 65 µM | –
NC[C@@H](NC(=O)c1ccc(-c2ccc(C(F)(F)F)cc2)[nH]1)c1nc(CO)cs1 | 15.1 µM | 1.75 µM | 0.9 µM | 27.6 µM | –
NC[C@@H](NC(=O)c1ccc(-c2ccc(C(F)(F)F)c(F)c2)[nH]1)c1ncc(CO)s1 | 21.5 µM | 0.24 µM | 0.2 µM | 18.5 µM | –
NC[C@H](NC(=O)c1ccc(-c2ccc(C(F)(F)F)c(F)c2)[nH]1)c1ncc(CO)s1 | 25.6 µM | 0.25 µM | 0.44 µM | 30.5 µM | –
NC[C@@H](NC(=O)c1ccc(-c2cc(F)c(Cl)c(F)c2)[nH]1)c1nc(CO)c(CO)s1 | 89.9 µM | 3.34 µM | 2.7 µM | 53 µM | –
CNC[C@H](NC(=O)c1ccc(-c2ccc(C(F)(F)F)cc2)[nH]1)c1nc(CO)cs1 | 17 µM | 0.1 µM | 0.31 µM | 22.4 µM | –
